# Source: PMC7699308 (Biochemistry, 2020)
# Bridges are numbered along the chain shown (N, C = ends). Where no end group is shown, it is not given here.
# Key:
# [1] = Ion mobility mass spectrometry, collision cross sections; type: physicochemical; conditions: for CCS, 1^+2 ion: charge +2, 100 mM ammonium acetate pH 7.5
# In short: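 Lyophilized peptide dissolved in DMSO at 3.2 mM, held 24 hrs at room temperature, then diluted 100-fold in 100 mM ammonium acetate pH 7.5 and directly infused for ion-mobility MS. m/z 350-5000 calibrated with cesium iodide. CCS calibrated daily with polyethylene oxide and tryptic cytochrome c peptides. TWCCS N2→He derived from reduced mobilities in nitrogen using helium calibrant values. Triplicate runs on different days.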
# [2] = Thioflavin T kinetic assay of amyloid formation; type: physicochemical; conditions: 16 μM peptide, 32 μM ThT, pH 7.4, 25°C, one week (seven days)
# In short: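 HFIP peptide stocks, quantified by A280, were lyophilized 24 hrs and resuspended in 10 mM phosphate, 140 mM KCl, pH 7.4, with 32 μM thioflavin T. Peptide was 16 μM in the main assays and 100 μM in the supplementary set. Run at 25°C without shaking, triplicate wells. Fluorescence read at ex 450/em 485 nm every ten minutes. T50 is the time to half-maximal ThT fluorescence.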
# [3] = Cytotoxicity dose response, statements of the text not split by assay; type: cell-based; conditions: rat
# [4] = monomer, TWCCS N2→He, triplicate on different days
Molecule,"CCS, 2^+4 ion ([1]; dimer, charge +4, triplicate on different days) [Å^2]","CCS, 2^+5 ion, second conformation ([1]; dimer, charge +5, lower line of the two conformations, triplicate) [Å^2]","CCS, 1^+2 ion [1, 4] [Å^2]","CCS, 1^+3 ion ([1]; monomer, charge +3, TWCCS N2→He, triplicate on different days) [Å^2]","CCS, 1^+4 ion, second (compact) conformation ([1]; monomer, charge +4, lower line of the two conformations, triplicate) [Å^2]",Increase in ThT fluorescence over the time course of the study [2],EC50 at 24 h [3] [µM]
"CC[C@H](C)[C@H](NC(=O)[C@H](C)NC(=O)CNC(=O)[C@H](Cc1ccccc1)NC(=O)[C@H](CC(N)=O)NC(=O)[C@H](CC(N)=O)NC(=O)[C@H](CO)NC(=O)[C@H](CO)NC(=O)[C@H](Cc1c[nH]cn1)NC(=O)[C@@H](NC(=O)[C@H](CC(C)C)NC(=O)[C@H](Cc1ccccc1)NC(=O)[C@H](CC(N)=O)NC(=O)[C@H](C)NC(=O)[C@H](CC(C)C)NC(=O)[C@H](CCCNC(=N)N)NC(=O)[C@H](CCC(N)=O)NC(=O)[C@@H](NC(=O)[C@H](C)NC(=O)[C@@H]1CSSC[C@H](NC(=O)[C@@H](N)CCCCN)C(=O)N[C@@H](CC(N)=O)C(=O)N[C@@H]([C@@H](C)O)C(=O)N[C@@H](C)C(=O)N[C@@H]([C@@H](C)O)C(=O)N1)[C@@H](C)O)C(C)C)C(=O)N[C@@H](CC(C)C)C(=O)N[C@@H](CO)C(=O)N[C@@H](CO)C(=O)N[C@H](C(=O)N[C@@H](CC(N)=O)C(=O)N[C@H](C(=O)NCC(=O)N[C@@H](CO)C(=O)N[C@@H](CC(N)=O)C(=O)N[C@H](C(=O)N[C@@H](Cc1ccc(O)cc1)C(N)=O)[C@@H](C)O)C(C)C)[C@@H](C)O [hIAPP, human islet amyloid polypeptide]",864.0 ± 9.9,863.0 ± 21.1,544.7 ± 4.6,551.1 ± 8.1,552.9 ± 12.2,showed an increase in ThT fluorescence,27 to 48.1
"IAPPA25P S28P: an A25P S28P analog of IAPP (KCNTATCATQRLANFLVHSSNNFGPILPSTNVGSNTY; disulfide 2-7; not fully specified (C-terminus); ends not checked; UniProt P10997 34-70, looked up, variant A25P S28P)",,,550.5 ± 3.8,,,showed no increase in ThT fluorescence,
